Assay results reported in ChEMBL document CHEMBL4689842, “EUbOPEN Chemogenomics Library wave 1” (2021).

Tests used:
HEK-293T = assay: Multiplex assay against HEK293T; format: toxicity, cell-based; conditions: human;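 as to Population Tubulin-Different-Phenotype (%): share of the cells with healthy nuclei that show this phenotype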
Method in brief: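 Live cells were stained at seeding with Hoechst33342, BioTracker Green Microtubule Cytoskeleton Dye, MitoTracker Red and Annexin V Alexa Fluor 680. Following compound addition, they were imaged on a CQ1 microscope at 37°C and 5% CO2 and gated by CellPathfinder machine learning into Hoechst high-intensity objects or normal cells, with normal cells split into healthy, pyknosed or fragmented nuclei and pyknosed cells into mitotic or apoptotic. Tubulin, mitochondrial-mass and membrane-permeability phenotypes are per cents of healthy-nucleus cells.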

Fibroblast = assay: Incucyte cell viability with human fibroblast; format: toxicity, cell-based; conditions: 10 µM, compound concentration 10 uM; also: filed as whole numbers so only -1 and 0 and 1 occur
[1] = 12 h, 1 µM, compound concentration 1 uM, replicate 1
[2] = 12 h, 1 µM, compound concentration 1 uM, replicate 2
[3] = 12 h, 10 µM, compound concentration 10 uM, replicate 1
[4] = 12 h, 10 µM, compound concentration 10 uM, replicate 2
[5] = 24 h, 1 µM, compound concentration 1 uM, replicate 1
[6] = 24 h, 1 µM, compound concentration 1 uM, replicate 2
[7] = 24 h, 10 µM, compound concentration 10 uM, replicate 1
[8] = 24 h, 10 µM, compound concentration 10 uM, replicate 2

CC[C@H](Nc1ncnc2[nH]cnc12)c1nc2cccc(F)c2c(=O)n1-c1ccccc1 [IDELALISIB]
Population Apoptotic (%) (HEK-293T; [1]): 22%
Population Fragmented Nuclei (%) (HEK-293T; [1]): 18%
Population Healthy Nuclei (%) (HEK-293T; [1]): 46%
Population Hoechst High Intensity Objects (%) (HEK-293T; [1]): 14%
Population Membrane Permeable-Phenotype (%) (HEK-293T; [1]): 12%
Population Mitochondria Different-Phenotype (%) (HEK-293T; [1]): 15%
Population Mitotic Cells (%) (HEK-293T; [1]): 77%
Population Normal (%) (HEK-293T; [1]): 85%
Population Pyknosed Nuclei (%) (HEK-293T; [1]): 34%
Population Tubulin-Different-Phenotype (%) (HEK-293T; [1]): 29%
Total Cell Count (HEK-293T; [1]): 588
Population Apoptotic (%) (HEK-293T; [2]): 10%
Population Fragmented Nuclei (%) (HEK-293T; [2]): 5%
Population Healthy Nuclei (%) (HEK-293T; [2]): 85%
Population Hoechst High Intensity Objects (%) (HEK-293T; [2]): 3%
Population Membrane Permeable-Phenotype (%) (HEK-293T; [2]): 11%
Population Mitochondria Different-Phenotype (%) (HEK-293T; [2]): 18%
Population Mitotic Cells (%) (HEK-293T; [2]): 89%
Population Normal (%) (HEK-293T; [2]): 96%
Population Pyknosed Nuclei (%) (HEK-293T; [2]): 9%
Population Tubulin-Different-Phenotype (%) (HEK-293T; [2]): 64%
Total Cell Count (HEK-293T; [2]): 1315
Population Apoptotic (%) (HEK-293T; [3]): 18%
Population Fragmented Nuclei (%) (HEK-293T; [3]): 15%
Population Healthy Nuclei (%) (HEK-293T; [3]): 60%
Population Hoechst High Intensity Objects (%) (HEK-293T; [3]): 9%
Population Membrane Permeable-Phenotype (%) (HEK-293T; [3]): 4%
Population Mitochondria Different-Phenotype (%) (HEK-293T; [3]): 3%
Population Mitotic Cells (%) (HEK-293T; [3]): 81%
Population Normal (%) (HEK-293T; [3]): 91%
Population Pyknosed Nuclei (%) (HEK-293T; [3]): 23%
Population Tubulin-Different-Phenotype (%) (HEK-293T; [3]): 2%
Total Cell Count (HEK-293T; [3]): 500
Population Apoptotic (%) (HEK-293T; [4]): 8%
Population Fragmented Nuclei (%) (HEK-293T; [4]): 8%
Population Healthy Nuclei (%) (HEK-293T; [4]): 86%
Population Hoechst High Intensity Objects (%) (HEK-293T; [4]): 2%
Population Membrane Permeable-Phenotype (%) (HEK-293T; [4]): 1%
Population Mitochondria Different-Phenotype (%) (HEK-293T; [4]): 10%
Population Mitotic Cells (%) (HEK-293T; [4]): 91%
Population Normal (%) (HEK-293T; [4]): 97%
Population Pyknosed Nuclei (%) (HEK-293T; [4]): 5%
Population Tubulin-Different-Phenotype (%) (HEK-293T; [4]): 7%
Total Cell Count (HEK-293T; [4]): 1603
Population Apoptotic (%) (HEK-293T; [5]): 17%
Population Fragmented Nuclei (%) (HEK-293T; [5]): 14%
Population Healthy Nuclei (%) (HEK-293T; [5]): 67%
Population Hoechst High Intensity Objects (%) (HEK-293T; [5]): 10%
Population Membrane Permeable-Phenotype (%) (HEK-293T; [5]): 16%
Population Mitochondria Different-Phenotype (%) (HEK-293T; [5]): 12%
Population Mitotic Cells (%) (HEK-293T; [5]): 82%
Population Normal (%) (HEK-293T; [5]): 89%
Population Pyknosed Nuclei (%) (HEK-293T; [5]): 18%
Population Tubulin-Different-Phenotype (%) (HEK-293T; [5]): 48%
Total Cell Count (HEK-293T; [5]): 613
Population Apoptotic (%) (HEK-293T; [6]): 8%
Population Fragmented Nuclei (%) (HEK-293T; [6]): 17%
Population Healthy Nuclei (%) (HEK-293T; [6]): 77%
Population Hoechst High Intensity Objects (%) (HEK-293T; [6]): 3%
Population Membrane Permeable-Phenotype (%) (HEK-293T; [6]): 28%
Population Mitochondria Different-Phenotype (%) (HEK-293T; [6]): 4%
Population Mitotic Cells (%) (HEK-293T; [6]): 91%
Population Normal (%) (HEK-293T; [6]): 96%
Population Pyknosed Nuclei (%) (HEK-293T; [6]): 4%
Population Tubulin-Different-Phenotype (%) (HEK-293T; [6]): 68%
Total Cell Count (HEK-293T; [6]): 2065
Population Apoptotic (%) (HEK-293T; [7]): 18%
Population Fragmented Nuclei (%) (HEK-293T; [7]): 11%
Population Healthy Nuclei (%) (HEK-293T; [7]): 77%
Population Hoechst High Intensity Objects (%) (HEK-293T; [7]): 5%
Population Membrane Permeable-Phenotype (%) (HEK-293T; [7]): 8%
Population Mitochondria Different-Phenotype (%) (HEK-293T; [7]): 4%
Population Mitotic Cells (%) (HEK-293T; [7]): 81%
Population Normal (%) (HEK-293T; [7]): 94%
Population Pyknosed Nuclei (%) (HEK-293T; [7]): 10%
Population Tubulin-Different-Phenotype (%) (HEK-293T; [7]): 7%
Total Cell Count (HEK-293T; [7]): 587
Population Apoptotic (%) (HEK-293T; [8]): 3%
Population Fragmented Nuclei (%) (HEK-293T; [8]): 29%
Population Healthy Nuclei (%) (HEK-293T; [8]): 68%
Population Hoechst High Intensity Objects (%) (HEK-293T; [8]): 3%
Population Membrane Permeable-Phenotype (%) (HEK-293T; [8]): 5%
Population Mitochondria Different-Phenotype (%) (HEK-293T; [8]): 1%
Population Mitotic Cells (%) (HEK-293T; [8]): 96%
Population Normal (%) (HEK-293T; [8]): 96%
Population Pyknosed Nuclei (%) (HEK-293T; [8]): 2%
Total Cell Count (HEK-293T; [8]): 2772
Growth Rate (Fibroblast; 6 h, replicate number 1, timepoint 6 hours): 0
Growth Rate (Fibroblast; 12 h, replicate number 1, timepoint 12 hours): 0
Growth Rate (Fibroblast; 18 h, replicate number 1, timepoint 18 hours): 0
Growth Rate (Fibroblast; 18 h, replicate number 2, timepoint 18 hours): 1
Growth Rate (Fibroblast; 24 h, replicate number 1, timepoint 24 hours): 1
